Blank lines part the entries; values can stand above or below the compound they belong to. Active and inactive are the calls of the source. No cut-off for these calls is given here.
Key:
Histamine H3 receptor = Histamine H3 receptor (Homo sapiens, UniProt Q9Y5N1); assay: Displacement of [125I]Iodoproxyfan from recombinant human histamine H3 receptor expressed in CHOK1 cell membranes after 90 mins
Method in brief: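 Membranes of CHO-K1 cells expressing hH3R were incubated 90 min at 25 °C, shaken at 250 rpm, with [125I]iodoproxyfan (16–50 pM) and test compound. Nonspecific binding was defined with 1 μM imetit. Separation by filtration on PEI-treated GF/B filters. Ki obtained from IC50 by Cheng-Prusoff.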

Mus musculus [1] = assay: Anticonvulsant activity in CF-1 albino mouse assessed as protection against maximal electroshock-induced seizures at 30 mg/kg, ip after 0.5 hrs; type: functional, organism-based
Method in brief: (§1)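 Male CF-1 albino mice received compound i.p. as a suspension in 0.5% methylcellulose (30, 100 or 300 mg/kg). Maximal electroshock seizure test read 0.5 h and 4 h after dosing. Result given as animals protected/animals tested.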

Mus musculus [2] = assay: Anticonvulsant activity in CF-1 albino mouse assessed as protection against maximal electroshock-induced seizures at 30 mg/kg, ip after 4 hrs; type: functional, organism-based; method in brief: as §1
Mus musculus [3] = assay: Anticonvulsant activity in CF-1 albino mouse assessed as protection against maximal electroshock-induced seizures at 100 mg/kg, ip after 4 hrs; type: functional, organism-based; method in brief: as §1
Mus musculus [4] = assay: Anticonvulsant activity in CF-1 albino mouse assessed as protection against maximal electroshock-induced seizures at 300 mg/kg, ip after 0.5 hrs; type: functional, organism-based; method in brief: as §1
Mus musculus [5] = assay: Anticonvulsant activity in CF-1 albino mouse assessed as protection against subcutaneous pentetrazole-induced seizures at 30 mg/kg, ip after 0.5 hrs; type: functional, organism-based
Mus musculus [6] = assay: Anticonvulsant activity in CF-1 albino mouse assessed as protection against subcutaneous pentetrazole-induced seizures at 30 mg/kg, ip after 4 hrs; type: functional, organism-based
Mus musculus [7] = assay: Anticonvulsant activity in CF-1 albino mouse assessed as protection against subcutaneous pentetrazole-induced seizures at 100 mg/kg, ip after 0.5 hrs; type: functional, organism-based
Mus musculus [8] = assay: Anticonvulsant activity in CF-1 albino mouse assessed as protection against subcutaneous pentetrazole-induced seizures at 100 mg/kg, ip after 4 hrs; type: functional, organism-based
Mus musculus [9] = assay: Anticonvulsant activity in CF-1 albino mouse assessed as protection against subcutaneous pentetrazole-induced seizures at 300 mg/kg, ip after 0.5 hrs; type: functional, organism-based
Mus musculus [10] = assay: Anticonvulsant activity in CF-1 albino mouse assessed as protection against subcutaneous pentetrazole-induced seizures at 300 mg/kg, ip after 4 hrs; type: functional, organism-based
Mus musculus [11] = assay: Neurotoxicity in CF-1 albino mouse assessed as unable to grasp at 100 mg/kg, ip after 0.5 hrs by rotarod test; type: toxicity, organism-based; conditions: in vivo
Method in brief: (§2)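 Anticonvulsant Screening Program (NINDS) Phase 1 neurotoxicity screen in male albino CF-1 mice. Compounds were given i.p. as suspensions in 0.5% methylcellulose at 30, 100 and/or 300 mg/kg, and animals were observed 0.5 h and 4 h after dosing. The rotarod test was scored as number of animals showing toxicity over number tested, with the kind of toxicity recorded: inability to grasp rotorod, death, diarrhea, continuous seizure activity, loss of righting reflex, myoclonic jerks or tremors.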

Mus musculus [12] = assay: Neurotoxicity in CF-1 albino mouse assessed as death at 100 mg/kg, ip after 4 hrs by rotarod test; type: toxicity, organism-based; conditions: in vivo; method in brief: as §2
Mus musculus [13] = assay: Neurotoxicity in CF-1 albino mouse assessed as death at 300 mg/kg, ip after 4 hrs by rotarod test; type: toxicity, organism-based; conditions: in vivo; method in brief: as §2
Mus musculus [14] = assay: Neurotoxicity in CF-1 albino mouse at 100 mg/kg, ip after 0.5 hrs by rotarod test; type: toxicity, organism-based; conditions: in vivo; method in brief: as §2
Mus musculus [15] = assay: Neurotoxicity in CF-1 albino mouse assessed as death at 300 mg/kg, ip after 0.5 hrs by rotarod test; conditions: in vivo
[16] = Drug level in pooled human liver microsomes treated with 50 uM 1-(5-(4-(tert-Pentyl)phenoxy)pentyl)azepane hydrogen oxalate after 2 hrs in presence of NADPH by LC/MS analysis; type: ADME, microsome
Method in brief: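 Pooled human liver microsomes (1 mg/ml) in 0.1 M Tris-HCl pH 7.4 with compound at 50 μM. After 5 min preincubation at 37 °C, reaction was started with NADPH regeneration system and run 2 h at 37 °C. Stopped with cold methanol and centrifuged. Supernatant analysed by UPLC-ESI tandem quadrupole MS.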

Sequence of Histamine H3 receptor (Q9Y5N1 whole entry): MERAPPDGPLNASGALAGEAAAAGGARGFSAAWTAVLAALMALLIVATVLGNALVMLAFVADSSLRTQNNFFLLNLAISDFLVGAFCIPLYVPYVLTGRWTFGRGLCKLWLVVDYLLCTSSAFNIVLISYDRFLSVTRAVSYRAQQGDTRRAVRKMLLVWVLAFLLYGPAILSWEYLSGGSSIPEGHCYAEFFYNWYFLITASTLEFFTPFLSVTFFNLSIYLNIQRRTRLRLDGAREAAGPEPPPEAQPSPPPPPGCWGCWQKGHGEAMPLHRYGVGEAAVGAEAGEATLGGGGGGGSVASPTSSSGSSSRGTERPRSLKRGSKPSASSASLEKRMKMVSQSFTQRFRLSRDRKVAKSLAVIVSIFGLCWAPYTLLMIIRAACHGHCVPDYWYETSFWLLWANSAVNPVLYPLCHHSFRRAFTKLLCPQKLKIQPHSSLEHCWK

Structure (SMILES): CCC(C)(C)c1ccc(OCCCCCCCCN2CCC(C)CC2)cc1.O=C(O)C(=O)O
- Ki (Histamine H3 receptor): 0.308 µM
- Activity (Mus musculus [1]): Active
- Activity (Mus musculus [2]): inactive
- Activity (Mus musculus [3]): Active
- Activity (Mus musculus [4]): Active
- Activity (Mus musculus [5]): inactive
- Activity (Mus musculus [6]): inactive
- Activity (Mus musculus [7]): inactive
- Activity (Mus musculus [8]): inactive
- Activity (Mus musculus [9]): inactive
- Activity (Mus musculus [10]): inactive
- Activity (Mus musculus [11]): Toxic
- Activity (Mus musculus [12]): Toxic
- Activity (Mus musculus [13]): Toxic
- Activity (Mus musculus [14]): Toxic
- Activity (Mus musculus [15]): Toxic

- Drug uptake [16]: Active
Structure (SMILES): CC(CO)c1ccc(OCCCCCN2CCCCCC2)cc1 (configuration not stated)

— ChEMBL document CHEMBL4219023, “Synthesis and biological activity of novel tert-amylphenoxyalkyl (homo)piperidine derivatives as histamine H3R ligands” (Bioorg Med Chem, 2017)
